Laboratory results as given in PMC9890135 (Molecular Cancer Therapeutics, 2022).

Experiments:
MER = target: T1, MER (Homo sapiens, UniProt Q12866); experiment: Inhibition of receptor phosphorylation, ELISA, MERTK-transfected 293A cells; type: cell-based
T1 sequence (Q12866 21-999): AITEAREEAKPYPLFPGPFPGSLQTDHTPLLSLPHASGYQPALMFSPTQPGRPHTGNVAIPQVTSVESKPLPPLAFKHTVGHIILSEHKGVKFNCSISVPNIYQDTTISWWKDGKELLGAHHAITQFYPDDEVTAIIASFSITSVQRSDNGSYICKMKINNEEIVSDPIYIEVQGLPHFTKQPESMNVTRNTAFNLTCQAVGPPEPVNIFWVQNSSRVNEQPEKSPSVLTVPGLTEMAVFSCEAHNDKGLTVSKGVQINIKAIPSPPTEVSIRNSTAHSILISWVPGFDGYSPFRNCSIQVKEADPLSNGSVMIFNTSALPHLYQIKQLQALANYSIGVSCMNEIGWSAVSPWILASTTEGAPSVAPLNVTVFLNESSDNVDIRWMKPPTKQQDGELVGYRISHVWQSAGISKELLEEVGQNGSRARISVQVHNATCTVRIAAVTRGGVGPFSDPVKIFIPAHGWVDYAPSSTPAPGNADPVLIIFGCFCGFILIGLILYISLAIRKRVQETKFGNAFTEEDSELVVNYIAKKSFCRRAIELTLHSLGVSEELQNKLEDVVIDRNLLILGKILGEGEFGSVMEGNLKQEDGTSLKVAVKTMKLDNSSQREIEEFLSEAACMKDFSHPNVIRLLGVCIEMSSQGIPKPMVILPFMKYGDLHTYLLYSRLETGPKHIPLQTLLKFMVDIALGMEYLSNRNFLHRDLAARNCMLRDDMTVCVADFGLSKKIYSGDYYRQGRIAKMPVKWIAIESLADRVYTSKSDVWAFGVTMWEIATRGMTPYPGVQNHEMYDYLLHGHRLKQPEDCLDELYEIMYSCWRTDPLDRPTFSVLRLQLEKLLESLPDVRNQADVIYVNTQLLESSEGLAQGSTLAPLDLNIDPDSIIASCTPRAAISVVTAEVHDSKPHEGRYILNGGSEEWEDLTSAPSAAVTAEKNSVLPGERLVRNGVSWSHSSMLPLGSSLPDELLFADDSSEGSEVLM

MET = MET (Homo sapiens, UniProt P08581, DEL964-1010); experiment: MET phosphorylation in Hs 746T tumors in vivo; design: species or system mice; settings: Hs 746T model; single dose of 100 mg/kg
AXL = target: T2, AXL (Homo sapiens, UniProt P30530); experiment: AXL phosphorylation in Hs 746T tumors in vivo; design: species or system mice
T2 sequence (P30530 26-894): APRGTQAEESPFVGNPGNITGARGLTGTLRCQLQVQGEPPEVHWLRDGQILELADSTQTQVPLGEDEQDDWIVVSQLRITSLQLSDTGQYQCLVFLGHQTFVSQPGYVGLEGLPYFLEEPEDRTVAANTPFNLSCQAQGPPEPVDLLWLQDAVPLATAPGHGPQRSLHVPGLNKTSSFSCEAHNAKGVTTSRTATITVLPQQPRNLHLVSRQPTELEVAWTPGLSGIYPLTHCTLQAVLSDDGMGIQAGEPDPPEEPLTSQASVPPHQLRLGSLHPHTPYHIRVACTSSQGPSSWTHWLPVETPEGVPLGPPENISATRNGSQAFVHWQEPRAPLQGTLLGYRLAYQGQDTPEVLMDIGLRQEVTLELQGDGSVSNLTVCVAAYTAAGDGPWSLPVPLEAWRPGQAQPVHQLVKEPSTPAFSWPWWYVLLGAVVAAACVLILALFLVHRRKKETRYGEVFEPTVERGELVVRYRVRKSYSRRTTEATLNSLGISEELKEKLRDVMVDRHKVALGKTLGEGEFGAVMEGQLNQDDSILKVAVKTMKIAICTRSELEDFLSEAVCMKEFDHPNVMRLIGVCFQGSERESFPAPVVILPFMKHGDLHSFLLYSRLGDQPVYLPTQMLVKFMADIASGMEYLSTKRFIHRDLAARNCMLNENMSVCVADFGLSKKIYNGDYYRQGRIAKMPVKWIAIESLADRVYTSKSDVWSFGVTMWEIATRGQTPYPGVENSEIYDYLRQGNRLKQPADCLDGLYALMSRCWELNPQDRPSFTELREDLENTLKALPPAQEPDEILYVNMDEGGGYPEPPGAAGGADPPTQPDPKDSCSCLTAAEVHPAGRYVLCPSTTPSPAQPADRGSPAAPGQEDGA
Outline: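 Hs 746T xenograft mice received single oral doses (30 or 100 mg/kg) or vehicle, n = 6/group. […] Tumour pAXL/AXL ratio reported as mean ± SEM, Mann–Whitney U test. Duration study: 100 mg/kg group sampled every 12 h up to 48 h.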

VEGFR2 = VEGFR2 (Mus musculus, UniProt P35918); type: in vivo, mice; settings: lung
Sequence of VEGFR2 (P35918 20-1345): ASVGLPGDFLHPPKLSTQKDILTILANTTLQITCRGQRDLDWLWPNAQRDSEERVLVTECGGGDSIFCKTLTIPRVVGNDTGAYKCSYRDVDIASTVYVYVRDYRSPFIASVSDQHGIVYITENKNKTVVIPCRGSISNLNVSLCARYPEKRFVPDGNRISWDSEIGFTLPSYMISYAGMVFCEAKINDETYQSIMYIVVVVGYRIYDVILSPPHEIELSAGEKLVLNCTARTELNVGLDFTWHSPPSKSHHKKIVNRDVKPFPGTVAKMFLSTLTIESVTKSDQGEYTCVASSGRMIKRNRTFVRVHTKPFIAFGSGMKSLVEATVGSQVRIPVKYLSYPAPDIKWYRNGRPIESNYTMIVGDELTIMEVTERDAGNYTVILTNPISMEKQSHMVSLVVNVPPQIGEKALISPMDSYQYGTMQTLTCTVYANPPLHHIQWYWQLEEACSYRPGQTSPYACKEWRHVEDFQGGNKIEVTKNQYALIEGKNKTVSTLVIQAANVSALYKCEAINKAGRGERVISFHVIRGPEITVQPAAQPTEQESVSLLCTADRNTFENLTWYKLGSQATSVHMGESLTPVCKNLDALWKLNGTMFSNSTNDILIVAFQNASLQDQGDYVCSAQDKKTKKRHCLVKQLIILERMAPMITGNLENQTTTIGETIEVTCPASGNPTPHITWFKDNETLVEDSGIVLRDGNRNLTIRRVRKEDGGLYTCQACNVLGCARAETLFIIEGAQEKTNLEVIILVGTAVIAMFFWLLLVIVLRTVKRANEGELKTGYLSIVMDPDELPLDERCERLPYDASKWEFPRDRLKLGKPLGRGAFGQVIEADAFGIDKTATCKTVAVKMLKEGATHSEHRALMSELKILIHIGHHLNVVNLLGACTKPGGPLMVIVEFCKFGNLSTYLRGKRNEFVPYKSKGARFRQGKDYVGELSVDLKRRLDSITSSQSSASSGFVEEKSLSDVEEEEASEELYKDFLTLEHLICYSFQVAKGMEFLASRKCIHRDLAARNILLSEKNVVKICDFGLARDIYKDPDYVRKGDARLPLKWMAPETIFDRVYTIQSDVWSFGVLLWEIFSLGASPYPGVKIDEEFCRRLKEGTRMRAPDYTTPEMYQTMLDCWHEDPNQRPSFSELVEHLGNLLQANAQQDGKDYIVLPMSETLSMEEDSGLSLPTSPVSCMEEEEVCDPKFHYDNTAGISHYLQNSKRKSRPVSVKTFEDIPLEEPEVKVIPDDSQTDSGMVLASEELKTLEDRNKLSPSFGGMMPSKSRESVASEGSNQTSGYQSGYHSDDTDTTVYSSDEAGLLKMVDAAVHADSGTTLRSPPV
Outline: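 Hs 746T tumour-bearing mice received single oral doses (30 or 100 mg/kg; n = 5 pooled) or vehicle (n = 6 pooled). Then hVEGF (10 μg i.v.) 3.5 h later, 30 min before sacrifice. Lung homogenate immunoprecipitated overnight with anti-VEGFR2 on Protein A magnetic beads; Western for phospho- and total VEGFR2, infrared imaging. 100 mg/kg group also sampled every 12 h to 48 h.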

[1] = Plasma protein binding, rapid equilibrium dialysis; type: in vitro ADME; settings: mouse
Outline: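 Rapid equilibrium dialysis against PBS at 10 μmol/L test compound, 16 h incubation, in triplicate.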

NCI-H441 tumors = experiment: NCI-H441 xenograft tumor growth; type: in vivo, mice; settings: 21 days, oral
Outline: (§1)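 Human tumour cells inoculated into the rear flank. Mice randomised at mean volumes of ~200 mm3 (Hs 746T), ~120 mm3 (MDA-MB-231), ~100 mm3 (NCI-H441) or ~90 mm3 (SNU-5). Oral gavage once daily with test compound or vehicle. Tumour volume and body weight measured at least twice weekly. […], using mean volumes at extraction and dosing start.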

Hs 746T tumors = experiment: Hs 746T xenograft tumor growth; type: in vivo, mice; settings: 12 days, oral
Outline: as §1

MDA-MB-231 tumors = experiment: MDA-MB-231 xenograft tumor growth; type: in vivo, mice; settings: 14 days, oral
Outline: as §1

[2] = Hs 746T model, single dose of 100 mg/kg

With `CNC(=O)c1cc2c(Oc3ccc(NC(=O)C4(C(=O)Nc5ccc(F)cc5)CC4)cc3)ccnc2cc1OC` [XL092] the IC50 (MER) was 6.01 ± 1.56 nM, the “duration of inhibition of MET phosphorylation” value (MET) was “approximately 24 hours” and the “duration of inhibition of AXL phosphorylation” value (AXL; [2]) was “approximately 24 hours”. The “tumor AXL phosphorylation relative to vehicle” value (AXL; Hs 746T xenograft, single oral doses 30 or 100 mg/kg, P < 0.01) was “significant decrease”, the “duration of inhibition of VEGFR2 phosphorylation” value (VEGFR2; [2]) was “approximately 24 hours” and the “pVEGFR2 Inhibition, %” value (VEGFR2; Hs 746T tumor-bearing mice, 30 mg/kg single bolus, 4 hours after treatment) was “complete abolishment”. For the same compound, the fraction unbound at 16 h, 10 μmol/L [1] was 0.003, the Tumor growth inhibition (NCI-H441 tumors; 1 mg/kg/day) was 68.3% and the “Tumor regression (%)” value (NCI-H441 tumors; 3 mg/kg/day) was 5.6%. The “Tumor regression (%)” value (NCI-H441 tumors; 10 mg/kg/day) was 67.7%, the “Tumor regression (%)” value (NCI-H441 tumors; 30 mg/kg/day) was 72.1% and the “Tumor regression (%)” value (NCI-H441 tumors; 60 mg/kg/day) was 86.1%. It also gave a Tumor growth inhibition (Hs 746T tumors; 1 mg/kg/day) of 10.1%, a Tumor growth inhibition (Hs 746T tumors; 3 mg/kg/day) of 35.6% and a Tumor growth inhibition (Hs 746T tumors; 10 mg/kg/day) of 70.2%. It also gave a Tumor growth inhibition (Hs 746T tumors; 30 mg/kg/day) of 94.9%, a Tumor growth inhibition (MDA-MB-231 tumors; 3 mg/kg/day) of 73.6% and a Tumor growth inhibition (MDA-MB-231 tumors; 10 mg/kg/day) of 78.6%.
